Data from ChEMBL document CHEMBL1124060, “2-Ethynylbenzenealkanamines. A new class of calcium entry blockers” (1988).

What was measured:
Assay type in all cases: functional
[1] = species: Cavia porcellus; assay: Concentration needed to achieve a 75% increase in coronary blood flow in 'Langendorff', guinea pig heart (in vitro negative inotropic activity)
Procedure, shortened: (§1)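 Isolated Langendorff-perfused guinea pig hearts infused with a range of drug concentrations; force (g), rate (beats/min) and coronary flow (mL/min) recorded. A linear regression of percent-control flow gives C175, the micromolar concentration raising flow to 175% of control, reported only if within the tested range. Raw data analysed by paired t tests.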

[2] = species: Cavia porcellus; assay: Concentration needed to achieve a 75% increase in coronary blood flow in 'Langendorff', guinea pig heart (in vitro Negative inotropic potency); procedure, shortened: as §1
[3] = species: Cavia porcellus; assay: Concentration needed to elicit a 75% increase beyond control in coronary flow in ''Langendorff'', guinea pig heart (in vitro); procedure, shortened: as §1
[4] = test system: Rattus norvegicus; assay: Ability to lower blood pressure in the spontaneously hypertensive rat (SHR) at 3 mg/kg (p.o.); details: route oral
Procedure, shortened: (§2)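 Spontaneously hypertensive rats dosed orally at the stated dose; read-out is the maximum fall in blood pressure (mmHg), with significance shown as P.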

[5] = test system: Rattus norvegicus; assay: Ability to lower blood pressure in the spontaneously hypertensive rat (SHR) at 10 mg/kg (p.o.); details: route oral; procedure, shortened: as §2
[6] = test system: Rattus norvegicus; assay: Ability to lower blood pressure in the spontaneously hypertensive rat (SHR) at 1 mg/kg (p.o.); details: route oral; procedure, shortened: as §2
[7] = species: Oryctolagus cuniculus; assay: Inhibition of [Ca2+] influx in response to a stimulus of norepinephrine (NE, 10 uM) expressed as percent change from control
Procedure, shortened: (§3)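 Test compounds at 10 μM; tension and calcium influx each expressed as % change from control, measured against KCl ([…]) or NE (10 μM) stimulus.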

[8] = species: Oryctolagus cuniculus; assay: In vitro inhibition of development of isometric tension, in response to norepinephrine (NE, 10 uM) in rabbit aorta expressed as percent change from control; procedure, shortened: as §3
[9] = species: Oryctolagus cuniculus; assay: In vitro inhibition of development of isometric tension, in response to KCl ([…]) in rabbit aorta expressed as percent change from control; procedure, shortened: as §3
[10] = species: Oryctolagus cuniculus; assay: Inhibition of [Ca2+] influx in response to a stimulus of KCL ([…]) expressed as percent change from control; procedure, shortened: as §3
[11] = species: Oryctolagus cuniculus; assay: In vitro inhibition of development of isometric tension, in response to KCl ([…]) in rabbit aorta; procedure, shortened: as §3
[12] = species: Oryctolagus cuniculus; assay: Inhibition of [Ca2+] influx in response to a stimulus of KCL ([…]); procedure, shortened: as §3
[13] = species: Oryctolagus cuniculus; assay: Inhibition of [Ca2+] influx in response to a stimulus of norepinephrine (NE, 10 uM); procedure, shortened: as §3
[14] = species: Oryctolagus cuniculus; assay: In vitro inhibition of development of isometric tension, in response to norepinephrine (NE, 10 uM) in rabbit aorta; procedure, shortened: as §3
[15] = test system: Rattus norvegicus; assay: Ability to lower blood pressure in the spontaneously hypertensive rat (SHR) at 100 mg/kg (p.o.); details: route oral
Procedure, shortened: (§4)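 Spontaneously hypertensive rats were given a single oral dose of the compound. The read-out was the maximum fall in blood pressure, in mmHg, after that dose. A P value for significance was reported with each value.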

[16] = test system: Rattus norvegicus; assay: Ability to lower blood pressure in the spontaneously hypertensive rat (SHR) at 30 mg/kg (p.o.); details: route oral; procedure, shortened: as §4
[17] = test system: Rattus norvegicus; assay: Ability to lower blood pressure in the spontaneously hypertensive rat (SHR) at 29 mg/kg (p.o.); details: route oral; procedure, shortened: as §4

COc1cccc(CCN(C)C(C)Cc2cc(OC)ccc2C#Cc2ccccc2)c1 (stereo not drawn)
Contractile force, % of control [1]: 95%
P (Ei) [2]: 0.21
C175 [3]: 0.0035 µM
Max fall in blood pressure [4]: 67 mmHg

COc1ccc(C#Cc2ccc(C#N)cc2)c(CC(C)N(C)CCc2ccc(OC)c(OC)c2)c1 (stereo not drawn)
Contractile force, % of control [1]: 75%
P (Ei) [2]: <0.05
C175 [3]: 0.45 µM
Max fall in blood pressure [5]: 27 mmHg

CCC#Cc1ccc(OC)cc1CCCN(C)CCc1ccc(OC)c(OC)c1
Contractile force, % of control [1]: 80%
P (Ei) [2]: <0.05
C175 [3]: 1 µM
Max fall in blood pressure [5]: 24 mmHg

COc1ccc(C#Cc2ccccc2)c(CC(C)NCCc2ccc(Cl)cc2)c1 (stereo not drawn)
Contractile force, % of control [1]: >25%
P (Ei) [2]: <0.05
C175 [3]: >3 µM
Max fall in blood pressure [5]: 39 mmHg

COc1ccc(C#Cc2ccccc2)c(CC(C)NCCc2cccc(Cl)c2Cl)c1 (stereo not drawn)
Contractile force, % of control [1]: 83%
P (Ei) [2]: 0.031
C175 [3]: 0.0048 µM
Max fall in blood pressure [4]: 45 mmHg

COc1ccc(C#Cc2ccccc2)c(CC(C)N(C)CCc2ccc(OC)c(OC)c2)c1 (stereo not drawn)
Contractile force, % of control [1]: 70%
P (Ei) [2]: <0.05
C175 [3]: 0.025 µM
Max fall in blood pressure [6]: 53 mmHg

COc1ccc(C#Cc2ccc(C(C)C)cc2)c(CC(C)N(C)CCc2ccc(OC)c(OC)c2)c1 (stereo not drawn)
Contractile force, % of control [1]: 34%
P (Ei) [2]: <0.001
C175 [3]: 4.04 µM
Max fall in blood pressure [4]: 13 mmHg

COc1ccc(C#Cc2ccccc2)c(CC(C)N(C)Cc2ccc(OC)c(OC)c2)c1 (stereo not drawn)
Contractile force, % of control [1]: 50%
P (Ei) [2]: <0.05
C175 [3]: 3 µM
Max fall in blood pressure [5]: 20 mmHg

COc1ccc(C#Cc2ccccc2)c(CC(C)N(C)CCc2cccc(Cl)c2)c1 (stereo not drawn)
Contractile force, % of control [1]: 95%
P (Ei) [2]: 0.53
C175 [3]: 0.005 µM
Max fall in blood pressure [4]: 64 mmHg

COc1cc(CCNC(C)Cc2cc(OC)ccc2C#Cc2ccccc2)cc(OC)c1 (stereo not drawn)
Contractile force, % of control [1]: 120%
Change [7]: -23%
P (Ei) [2]: 0.026
Change [8]: -13%
C175 [3]: 0.00075 µM
Change [9]: -15%
Max fall in blood pressure [5]: 36 mmHg
Change [10]: -42%

COc1cc(CCN(C)C(C)Cc2cc(OC)ccc2C#Cc2ccccc2)cc(OC)c1 (stereo not drawn)
Contractile force, % of control [1]: 100%
P (Ei) [2]: 0.5
Change [11]: -68%
C175 [3]: 0.0025 µM
Max fall in blood pressure [4]: 66 mmHg
Change [12]: -41%
Change [13]: -10%
Change [14]: -22%

COc1ccc(C#Cc2ccc(F)cc2)c(CC(C)N(C)CCc2ccc(OC)c(OC)c2)c1 (stereo not drawn)
Contractile force, % of control [1]: 78%
P (Ei) [2]: 0.003
C175 [3]: 0.0013 µM
Max fall in blood pressure [4]: 43 mmHg

COc1ccc(C#Cc2ccccc2)c(CC(C)N(C)CCc2ccc(Cl)c(Cl)c2)c1 (stereo not drawn)
Contractile force, % of control [1]: 90%
P (Ei) [2]: >0.5
C175 [3]: 0.004 µM
Max fall in blood pressure [6]: 67 mmHg

COc1ccc(C#Cc2ccccc2)c(CCCN(C)CCc2ccc(OC)c(OC)c2)c1
Contractile force, % of control [1]: 85%
P (Ei) [2]: <0.05
Max fall in blood pressure [15]: 62 mmHg
C175 [3]: 3 µM

CCCCC#Cc1ccc(OC)cc1CCCN(C)CCc1ccc(OC)c(OC)c1
Contractile force, % of control [1]: 100%
P (Ei) [2]: >0.5
Max fall in blood pressure [15]: 35 mmHg
C175 [3]: 0.2 µM

COc1ccc(C#Cc2ccc(N(C)C)cc2)c(CC(C)N(C)CCc2ccc(OC)c(OC)c2)c1 (stereo not drawn)
Contractile force, % of control [1]: 115%
P (Ei) [2]: 0.009
C175 [3]: 0.035 µM
Max fall in blood pressure [4]: 69 mmHg

COc1ccc(C#Cc2ccccc2)c(CC(C)NCCc2cccc(Cl)c2)c1 (stereo not drawn)
Contractile force, % of control [1]: 85%
P (Ei) [2]: 0.007
C175 [3]: 0.03 µM
Max fall in blood pressure [4]: 52 mmHg

COc1ccc(C#Cc2ccccc2)c(CC(C)N(C)CCc2cccc(Cl)c2Cl)c1 (stereo not drawn)
Contractile force, % of control [1]: 58%
P (Ei) [2]: 0.007
C175 [3]: 0.015 µM
Max fall in blood pressure [4]: 111 mmHg

COc1ccc(C#Cc2ccccc2)c(CCC(C)N(C)CCc2ccc(OC)c(OC)c2)c1 (stereo not drawn)
Contractile force, % of control [1]: 135%
Max fall in blood pressure [16]: 40 mmHg
P (Ei) [2]: 0.055
Change [11]: -71%
C175 [3]: 0.025 µM
Change [12]: -42%
Change [13]: -34%
Change [14]: -47%

COc1ccc(C#Cc2ccccc2)c(CC(C)NCCc2ccc(Cl)c(Cl)c2)c1 (stereo not drawn)
Contractile force, % of control [1]: 115%
P (Ei) [2]: 0.205
Change [11]: -20%
C175 [3]: 0.006 µM
Max fall in blood pressure [4]: 43 mmHg
Change [12]: -21%
Change [13]: -23%
Change [14]: -5%

COc1ccc(C#Cc2ccccc2)c(CC(C)NCCc2ccc(OC)c(OC)c2)c1 (stereo not drawn)
Contractile force, % of control [1]: 95%
P (Ei) [2]: >0.5
Change [11]: -68%
C175 [3]: 0.027 µM
Max fall in blood pressure [4]: 37 mmHg
Change [12]: -46%
Change [13]: -27%
Change [14]: -45%

COc1ccc(C#Cc2ccc([S+](C)[O-])cc2)c(CC(C)N(C)CCc2ccc(OC)c(OC)c2)c1 (stereo not drawn)
Contractile force, % of control [1]: 10%
P (Ei) [2]: <0.001
Max fall in blood pressure [17]: 29 mmHg
C175 [3]: 3 µM

COc1ccc([C@@H]2Sc3ccccc3N(CCN(C)C)C(=O)[C@@H]2OC(C)=O)cc1 [DILTIAZEM]
Contractile force, % of control [1]: 90%
Max fall in blood pressure [16]: 48 mmHg
P (Ei) [2]: >0.05
Change [11]: -84%
C175 [3]: 0.18 µM
Change [12]: -18%
Change [13]: -37%
Change [14]: -8%

COC(=O)C1=C(C)NC(C)=C(C(=O)OC)C1c1ccccc1[N+](=O)[O-] [NIFEDIPINE]
Contractile force, % of control [1]: 85%
P (Ei) [2]: 0.014
C175 [3]: 0.013 µM
Max fall in blood pressure [5]: 52 mmHg

COc1ccc(CCN(C)CCCC(C#N)(c2ccc(OC)c(OC)c2)C(C)C)cc1OC (stereo not drawn) [VERAPAMIL]
Contractile force, % of control [1]: 35%
Max fall in blood pressure [16]: 67 mmHg
P (Ei) [2]: <0.001
Change [11]: -89%
C175 [3]: 0.1 µM
Change [12]: -30%
Change [13]: -22%
Change [14]: -18%
